According to ChEMBL document CHEMBL3124742, “Synthesis and biological evaluation of new carbohydrate-substituted indenoisoquinoline topoisomerase I inhibitors and improved syntheses of the experimental anticancer agents indotecan (LMP400) and indimitecan (LMP776)” (J Med Chem, 2014):
The source made the active and inactive calls. No cut-off for these calls is given here.

Tests used:
[1] = target: T1, DNA topoisomerase 1 (Homo sapiens) (UniProt P11387); assay: Inhibition of recombinant topoisomerase-1 (unknown origin) assessed as inhibition of 3'-[32P]-labeled DNA cleavage at 0.1 to 100 uM after 20 mins by PAGE analysis relative to control
T1 sequence (whole entry): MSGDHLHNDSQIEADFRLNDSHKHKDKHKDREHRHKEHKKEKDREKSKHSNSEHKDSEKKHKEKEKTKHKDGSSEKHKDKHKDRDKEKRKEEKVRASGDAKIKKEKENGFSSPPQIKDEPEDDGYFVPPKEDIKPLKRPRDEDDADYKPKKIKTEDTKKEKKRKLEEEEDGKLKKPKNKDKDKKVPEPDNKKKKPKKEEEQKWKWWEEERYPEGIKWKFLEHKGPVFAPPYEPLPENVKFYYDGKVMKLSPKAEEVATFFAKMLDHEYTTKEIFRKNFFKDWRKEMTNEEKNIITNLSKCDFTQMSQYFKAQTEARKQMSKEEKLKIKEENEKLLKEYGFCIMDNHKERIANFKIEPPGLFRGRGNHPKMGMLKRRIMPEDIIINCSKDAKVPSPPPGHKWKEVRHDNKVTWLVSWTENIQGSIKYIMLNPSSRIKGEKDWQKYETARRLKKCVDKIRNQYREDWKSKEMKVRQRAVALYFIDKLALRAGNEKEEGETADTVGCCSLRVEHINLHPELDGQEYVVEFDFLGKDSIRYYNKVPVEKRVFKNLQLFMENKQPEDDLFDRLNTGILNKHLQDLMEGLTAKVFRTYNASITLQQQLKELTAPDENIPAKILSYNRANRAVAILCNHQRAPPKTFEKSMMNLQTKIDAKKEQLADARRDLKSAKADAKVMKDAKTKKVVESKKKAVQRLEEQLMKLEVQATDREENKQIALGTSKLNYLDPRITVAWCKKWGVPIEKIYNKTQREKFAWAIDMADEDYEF

[2] = tested on: DU-145; assay: Growth inhibition of human DU145 cells; assay type: functional
Procedure, shortened: (§1)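 NCI-60 five-dose testing, 10^-8 to 10^-4 M, given only to compounds with significant growth inhibition in the 10 μM one-dose screen. Five-dose assay may be repeated.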

[3] = tested on: HOP-62; assay: Growth inhibition of human HOP62 cells; assay type: functional; procedure, shortened: as §1
[4] = tested on: MCF7; assay: Growth inhibition of human MCF7 cells; assay type: functional; procedure, shortened: as §1
[5] = Cytotoxicity against human NCI60 cells assessed as cell growth at 10 uM relative to vehicle-treated control; assay type: functional; details: read-out: Activity
Procedure, shortened: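 NCI-60 one-dose screen: roughly 60 human cancer cell lines exposed to 10^-5 M (10 μM) compound. Value is growth percent of treated cells relative to vehicle-treated control, averaged across the panel.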

[6] = tested on: UACC-62; assay: Growth inhibition of human UACC62 cells; assay type: functional; procedure, shortened: as §1
[7] = tested on: OVCAR-3; assay: Growth inhibition of human OVCAR3 cells; assay type: functional; procedure, shortened: as §1
[8] = Growth inhibition of human SF539 cells; assay type: functional; details: SF-539; procedure, shortened: as §1
[9] = tested on: SN12C; assay: Growth inhibition of human SN12C cells; assay type: functional; procedure, shortened: as §1
[10] = tested on: HCT-116; assay: Growth inhibition of human HCT116 cells; assay type: functional; procedure, shortened: as §1
[11] = target: Tyrosyl-DNA phosphodiesterase 1 (Homo sapiens, UniProt Q9NUW8); assay: Inhibition of recombinant TDP1 (unknown origin) using N14Y as substrate after 15 mins by PAGE analysis
Chain of Tyrosyl-DNA phosphodiesterase 1 (Q9NUW8 whole entry): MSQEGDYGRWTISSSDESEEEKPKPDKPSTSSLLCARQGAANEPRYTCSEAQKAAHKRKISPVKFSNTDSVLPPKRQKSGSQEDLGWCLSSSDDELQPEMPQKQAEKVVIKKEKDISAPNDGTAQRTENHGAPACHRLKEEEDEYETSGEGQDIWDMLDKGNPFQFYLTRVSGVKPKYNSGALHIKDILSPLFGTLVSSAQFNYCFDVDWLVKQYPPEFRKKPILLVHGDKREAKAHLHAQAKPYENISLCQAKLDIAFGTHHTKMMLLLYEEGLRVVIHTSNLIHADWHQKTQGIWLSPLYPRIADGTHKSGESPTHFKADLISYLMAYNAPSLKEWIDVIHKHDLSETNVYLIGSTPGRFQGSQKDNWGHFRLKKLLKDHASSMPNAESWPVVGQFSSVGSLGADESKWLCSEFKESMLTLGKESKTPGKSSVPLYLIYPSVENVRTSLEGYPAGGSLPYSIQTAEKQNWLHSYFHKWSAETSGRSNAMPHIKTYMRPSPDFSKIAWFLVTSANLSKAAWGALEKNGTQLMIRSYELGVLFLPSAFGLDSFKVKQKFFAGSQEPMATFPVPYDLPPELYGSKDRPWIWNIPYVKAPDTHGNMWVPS
Procedure, shortened: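 Substrate is a 5'-[32P]-labelled single-stranded oligonucleotide with a 3'-phosphotyrosine (N14Y). It is incubated with 5 pM recombinant TDP1 ± test compound for 15 min at room temperature. Read-out is a gel.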

SMILES	inhibition [1]	GI50 [2]	GI50 [3]	GI50 [4]	growth at 10 µM [5]	GI50 [6]	GI50 [7]	GI50 [8]	GI50 [9]	GI50 [10]	IC50 [11]
O=C1c2ccccc2-c2c1c1ccc([N+](=O)[O-])cc1c(=O)n2C[C@@H](O)[C@@H](O)[C@H](O)[C@H](O)CO	Active	> 100000 nM	> 100000 nM	724 nM	73.2%	3470 nM	5250 nM	3390 nM			
O=C1c2ccccc2-c2c1c1ccc([N+](=O)[O-])cc1c(=O)n2C[C@@H](O)[C@@H](O)[C@H](O)CO	Active	3470 nM		501 nM	-16.1%	1100 nM	2140 nM	1740 nM	2690 nM	1200 nM	
O=C1c2ccccc2-c2c1c1ccc([N+](=O)[O-])cc1c(=O)n2C[C@@H](O)[C@H](O)[C@H](O)CO	Active	3160 nM	1910 nM	912 nM	-9.21%		1700 nM	1450 nM		1350 nM	
O=C1c2ccccc2-c2c1c1ccc([N+](=O)[O-])cc1c(=O)n2C[C@H](O)[C@@H](O)[C@H](O)CO	Active	457 nM	363 nM	96 nM	-14.6%		407 nM	214 nM	295 nM	141 nM	
COc1cc2c3c(n(C[C@@H](O)[C@@H](O)[C@H](O)[C@H](O)CO)c(=O)c2cc1OC)-c1cc2c(cc1C3=O)OCO2	Active				79.5%						> 111000 nM
O=C1c2ccccc2-c2c1c1ccc([N+](=O)[O-])cc1c(=O)n2C[C@@H](O)CO	75%	427 nM	347 nM	56 nM	-27%		398 nM	309 nM	380 nM	138 nM	> 111000 nM
COc1cc2c3c(n(C[C@H](O)CO)c(=O)c2cc1OC)-c1cc2c(cc1C3=O)OCO2	Active	34 nM	28 nM	10 nM	7.1%	17 nM	48 nM	25 nM	30 nM	21 nM	> 111000 nM
COc1cc2c3c(n(C[C@H](O)[C@@H](O)[C@H](O)CO)c(=O)c2cc1OC)-c1cc2c(cc1C3=O)OCO2	Active	138 nM	27 nM	34 nM	5.32%	52 nM	96 nM	21 nM	85 nM	59 nM	> 111000 nM
O=C1c2ccccc2-c2c1c1ccc([N+](=O)[O-])cc1c(=O)n2C[C@H](O)[C@H](O)[C@H](O)CO	Active	550 nM	407 nM	145 nM	-27.5%		525 nM	234 nM	380 nM	219 nM	> 111000 nM
COc1cc2c3c(n(C[C@H](O)[C@@H](O)[C@H](O)[C@H](O)CO)c(=O)c2cc1OC)-c1cc2c(cc1C3=O)OCO2	75%				87.5%						> 111000 nM
COc1cc2c3c(n(C[C@@H](O)[C@H](O)[C@H](O)CO)c(=O)c2cc1OC)-c1cc2c(cc1C3=O)OCO2	75%	50100 nM	50100 nM	148 nM	52.8%	155 nM	50100 nM	174 nM	234 nM	355 nM	> 111000 nM
COc1cc2c3c(n(C[C@@H]4O[C@H](CO)[C@@H](O)[C@H](O)[C@H]4O)c(=O)c2cc1OC)-c1cc2c(cc1C3=O)OCO2	50%				97.7%						
COc1cc2c3c(n(C[C@H](O)[C@@H](O)[C@@H](O)[C@H](O)CO)c(=O)c2cc1OC)-c1cc2c(cc1C3=O)OCO2	50%				82.3%						
COc1cc2c3c(n(C[C@H](O)[C@H](O)[C@H](O)CO)c(=O)c2cc1OC)-c1cc2c(cc1C3=O)OCO2	75%	479 nM	251 nM	59 nM	46.9%	62 nM	22 nM	28 nM	229 nM	148 nM	
O=C1c2ccccc2-c2c1c1ccc([N+](=O)[O-])cc1c(=O)n2C[C@H](O)[C@@H](O)[C@@H](O)[C@H](O)CO	Active	9550 nM	5130 nM	2950 nM	51.5%		6030 nM	2570 nM	4270 nM		> 111000 nM
O=C1c2ccccc2-c2c1c1ccc([N+](=O)[O-])cc1c(=O)n2CC(O)CO (racemic)	75%	363 nM	324 nM	60 nM	-17.5%		479 nM	339 nM	355 nM	138 nM	> 111000 nM
COc1cc2c3c(n(CC(O)CO)c(=O)c2cc1OC)-c1cc2c(cc1C3=O)OCO2 (racemic)	Active	36 nM	31 nM	21 nM	27.1%		52 nM	23 nM	35 nM	26 nM	> 111000 nM
COc1cc2c3c(n(C[C@@H](O)CO)c(=O)c2cc1OC)-c1cc2c(cc1C3=O)OCO2	Active	40 nM	36 nM	29 nM	31.6%			32 nM	37 nM	36 nM	> 111000 nM
O=C1c2ccccc2-c2c1c1ccc([N+](=O)[O-])cc1c(=O)n2C[C@@H]1O[C@H](CO)[C@@H](O)[C@H](O)[C@H]1O	50%				77.4%						
